CHO-K1 Ca antag – counter-screen for M1 antagonists: effect in parental CHO-K1 cells | inhibition, % at 3 µM | AID 602250 | actives 0.6% (n = 360,000) | ATP-induced calcium, Fluo-8 fluorescence;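 active = inhibition above a per-plate cutoff, the plate's mean sample inhibition plus 3 SD, cut at about 24% in these data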;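 also: 0% = DMSO plus EC80 ATP and 100% = DMSO alone without ATP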
M1 ag parental – nonselective activator or artifact in parental CHO-K1 cells; Fluo-8 calcium fluorescence; scaled to maximal ATP response, vehicle zero; activation, % at 3 µM; actives 0.48% (n = 360,000); in the data active = activation above about 15%;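 also: untransfected CHO-K1 host cells lacking M1 receptor as counterscreen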
OX1R antag-1 – blocks the human orexin 1 receptor. AID 434989. actives 0.43% (n = 330,000). O43613. inhibition, % at 5 µM. CHO/OX1R cells, Fluo-8 calcium fluorescence, orexin A;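 active = inhibition above its plate's threshold, mean inhibition of all tested compounds on the plate plus 3 SD, cut at about 37% in these data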;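 also: 0% = orexin A challenge wells and 100% = SB-334867-A antagonist wells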
Target sequence (O43613 whole entry, looked up): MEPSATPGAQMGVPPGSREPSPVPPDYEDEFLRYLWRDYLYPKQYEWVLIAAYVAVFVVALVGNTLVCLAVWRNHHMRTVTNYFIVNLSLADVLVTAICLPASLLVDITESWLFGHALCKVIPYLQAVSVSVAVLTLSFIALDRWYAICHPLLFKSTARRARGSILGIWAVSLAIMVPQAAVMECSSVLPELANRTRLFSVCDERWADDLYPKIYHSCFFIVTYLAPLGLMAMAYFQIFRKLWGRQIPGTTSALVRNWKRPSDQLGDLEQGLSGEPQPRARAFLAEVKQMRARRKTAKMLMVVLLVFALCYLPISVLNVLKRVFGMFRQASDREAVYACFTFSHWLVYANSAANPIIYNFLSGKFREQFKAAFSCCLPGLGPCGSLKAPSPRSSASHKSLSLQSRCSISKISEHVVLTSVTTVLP
OX1R antag-2 – blocks the human orexin 1 receptor | O43613 | actives 1.8% (n = 330,000) | inhibition, % at 6.6 µM | OX1R-expressing cells, FRET antagonist read-out | AID 485270; in the data active = inhibition mostly above about 38%, no sharp cut-off; inactive = mostly below about 40%;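 also: 0% = agonist challenge alone and 100% = reference antagonist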
CHO-K1 Ca PAM – nonselective activator or artifact in parental CHO-K1 calcium assay; ATP EC20, Fluo-8 calcium fluorescence; 0% at ATP EC20, 100% at ATP max; activation, % at 3 µM; actives 0.02% (n = 360,000); AID 602247;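 active = activation above the run cutoff, the mean activation of all test compounds plus 3 SD, cut at about 40% in these data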;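 also: peak over basal fluorescence ratio in a 140 s read after ATP addition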
CHO parental Ca – signal in parental CHO cells, OX1R antagonist counter-screen. inhibition, % at 5.6 µM. actives 0.63% (n = 330,000). AID 463079. parental CHO-K1, ATP-induced calcium, Fluo-8 fluorescence;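 active = inhibition above that plate's mean sample inhibition plus 3 SD, cut at about 26% in these data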;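 also: 0% = ATP-challenged DMSO wells and 100% = DMSO wells without ATP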
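Material: parental CHO cells / Compound: single nominal dose of 5.6 µM per compound / Signal: Fluo-8 fluorescence / Replicates: singlicate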
An asterisk follows results filed as active. Hits are enriched below; roughly 2.9% of the tested compounds scored in any of these assays.

Screening CCOC(=O)N1CCN(c2cc(NCCC(=O)O)c3c4c(onc24)-c2ccccc2C3=O)CC1 returned CHO-K1 Ca antag 4, M1 ag parental 0, OX1R antag-1 -28, OX1R antag-2 73*, CHO-K1 Ca PAM 4 and CHO parental Ca -17.
For CC1CCCC(NC(=O)CSc2ncccn2)C1C (stereo unspecified) the results were CHO-K1 Ca antag 27*, M1 ag parental -1, OX1R antag-1 6, OX1R antag-2 0, CHO-K1 Ca PAM -23 and CHO parental Ca -16.
Screening Fc1cccc(NC(=S)NC2CCCCCCC2)c1 returned CHO-K1 Ca antag 14, M1 ag parental 8 and CHO-K1 Ca PAM -17.
Screening CC1(c2ccc([N+](=O)[O-])cc2)NC(=O)N(CC(=O)c2ccc3c(c2)OCO3)C1=O (stereo unspecified) returned CHO-K1 Ca antag 7, M1 ag parental 30*, OX1R antag-1 -20, OX1R antag-2 -1, CHO-K1 Ca PAM -15 and CHO parental Ca 20.
For Cc1nn2c(CN(C(=O)COc3ccccc3)c3ccccc3)nnc2c2ccccc12 the results were CHO-K1 Ca antag -11, M1 ag parental 3, OX1R antag-1 0, OX1R antag-2 62*, CHO-K1 Ca PAM 2 and CHO parental Ca -10.
Screening Cc1onc(-c2ccccc2Cl)c1C(=O)NCCn1c(C)cc2ccccc21 returned CHO-K1 Ca antag 4, M1 ag parental 1, OX1R antag-1 7, OX1R antag-2 46*, CHO-K1 Ca PAM -7 and CHO parental Ca -3.
Screening O=[N+]([O-])c1ccc(-c2nnc3cccc(Cl)n23)cc1 returned CHO-K1 Ca antag -9, M1 ag parental 0, OX1R antag-1 -18, OX1R antag-2 49*, CHO-K1 Ca PAM -3 and CHO parental Ca -7.
CN(C)c1ccc(C(=O)Nc2nc3c(s2)CCCC3)cc1 was read as CHO-K1 Ca antag 13, M1 ag parental 1, OX1R antag-1 -11, OX1R antag-2 52*, CHO-K1 Ca PAM 3 and CHO parental Ca -1.
O=C(O)Cn1c2ccccc2c2nc3ccccc3nc21 was read as CHO-K1 Ca antag 6, M1 ag parental 1 and CHO-K1 Ca PAM 2.
For O=C(NCCCCCCNC(=O)c1ccccc1O)c1ccccc1O the results were CHO-K1 Ca antag 1, M1 ag parental 19*, OX1R antag-1 3, OX1R antag-2 32, CHO-K1 Ca PAM -9 and CHO parental Ca 32.
Cc1ccccc1N(C)S(=O)(=O)c1nnc(NC(=O)c2ccco2)s1 was read as CHO-K1 Ca antag -6, M1 ag parental 1, OX1R antag-1 -25, OX1R antag-2 30, CHO-K1 Ca PAM 8 and CHO parental Ca -15.
For O=C(/C=C/c1ccc([N+](=O)[O-])cc1)NCC1CCCO1 (stereo unspecified) the results were CHO-K1 Ca antag -5, M1 ag parental 0, OX1R antag-1 -12, OX1R antag-2 59*, CHO-K1 Ca PAM 5 and CHO parental Ca -12.
CCCCn1c(N)c(N(CC(C)C)C(=O)CCCc2cccs2)c(=O)[nH]c1=O was read as CHO-K1 Ca antag 26*, M1 ag parental -1, OX1R antag-1 -29, OX1R antag-2 7, CHO-K1 Ca PAM -19 and CHO parental Ca -18.
Screening CCc1ccc(C2=NN(CCC(=O)NC3CC3)C(=O)CC2)cc1 returned OX1R antag-1 -7, OX1R antag-2 0 and CHO parental Ca -12.
Screening O=C(Nc1ccccc1NS(=O)(=O)c1ccc(F)cc1)C1CCCC1 returned CHO-K1 Ca antag -5, M1 ag parental 1, OX1R antag-1 2, OX1R antag-2 63*, CHO-K1 Ca PAM 4 and CHO parental Ca -16.
`COC(=O)C1=C(C)N(Cc2ccccc2)C(=NCc2cccc(Cl)c2)N[C@H]1c1ccccc1` gave CHO-K1 Ca antag 1, M1 ag parental 2, OX1R antag-1 43, OX1R antag-2 21, CHO-K1 Ca PAM -3 and CHO parental Ca 9.
For O=C(CSc1ccsc1[N+](=O)[O-])NC1CCCC1 the results were CHO-K1 Ca antag 26*, M1 ag parental -1, OX1R antag-1 4, OX1R antag-2 39, CHO-K1 Ca PAM -14 and CHO parental Ca -12.
CCCCn1c(N)c(N(Cc2ccccc2OC)C(=O)c2ccc([N+](=O)[O-])s2)c(=O)[nH]c1=O was read as CHO-K1 Ca antag -4, M1 ag parental 0, OX1R antag-1 -23, OX1R antag-2 50*, CHO-K1 Ca PAM 0 and CHO parental Ca -17.
Screening NC(=O)c1nnn(-c2ccc([N+](=O)[O-])cc2)c1-c1ccccc1 returned CHO-K1 Ca antag 5, M1 ag parental 0, OX1R antag-1 -13, OX1R antag-2 44*, CHO-K1 Ca PAM -10 and CHO parental Ca -2.
`CCc1nc2c(OCCC3CCCCC3)cccn2c1N(C=O)Cc1ccc(OC)cc1` gave CHO-K1 Ca antag -4, M1 ag parental 0 and CHO-K1 Ca PAM 0.
`S=c1[nH]nc(-c2ccncc2)n1/N=C/c1cn(-c2ccccc2)nc1-c1ccccc1` gave CHO-K1 Ca antag 3, M1 ag parental 0, OX1R antag-1 -59, OX1R antag-2 52*, CHO-K1 Ca PAM -13 and CHO parental Ca -68.
Screening Cc1cccn2c(=O)c3cc(C(N)=S)c(=N)n(CCCN4CCOCC4)c3nc12 returned CHO-K1 Ca antag -14, M1 ag parental 1, OX1R antag-1 -14, OX1R antag-2 64, CHO-K1 Ca PAM 24 and CHO parental Ca -12.
For O=C(NN=C1CCCCCCC1)c1ccc2ccccc2n1 the results were CHO-K1 Ca antag -5, M1 ag parental 0, OX1R antag-1 -2, OX1R antag-2 56*, CHO-K1 Ca PAM 14 and CHO parental Ca -18.
`c1ccc(-c2noc(CN3CCc4sccc4C3)n2)cc1` gave CHO-K1 Ca antag -15, M1 ag parental 2, OX1R antag-1 -23, OX1R antag-2 28, CHO-K1 Ca PAM 21 and CHO parental Ca 4.
`O=C(NCC(=O)N1CCN(Cc2ccccc2)CC1)c1cc(Cl)cc([N+](=O)[O-])c1` gave CHO-K1 Ca antag -14, M1 ag parental 1, OX1R antag-1 -11, OX1R antag-2 34*, CHO-K1 Ca PAM 10 and CHO parental Ca -2.
O=C(COC(=O)c1cccc(S(=O)(=O)N2CCCC2)c1)Nc1ccccc1C(F)(F)F was read as CHO-K1 Ca antag 4, M1 ag parental 0 and CHO-K1 Ca PAM -1.
